The subject of assay [1] is Rattus norvegicus. Nature of the assay: Inhibition of histamine-induced gastric acid secretion in Jcl:Sprague-Dawley rat at 1 mg/kg, iv administered 3 mins before histamine challenge measured after 3 hrs relative to control. In kind it is functional. The conditions noted are these: Stomach. In short, it runs like this: (§1)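 Seven-week-old male SD rats, fasted 24 h with free water, anesthetized with urethane 1.2 g/kg ip and pylorus-ligated. Drug or vehicle given iv just after ligation; histamine 2HCl 30 mg/kg sc 3 min later. After 3 h, gastric contents were centrifuged and titrated to pH 7.0 with 0.1 mol/L NaOH. Total 3 h acid output compared with vehicle.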

For assay [2], the species on record is Sus scrofa. Kind of assay: Competitive inhibition of H+/K+ATPase in pig gastric microsomes by Lineweaver-Burk plot analysis. The conditions noted are these: Stomach, Microsome.
Assay [3] is filed under the species Sus scrofa. Kind of assay: Reversible inhibition of H+/K+ATPase in pig gastric microsomes assessed as liberation of inorganic phosphate from ATP hydrolysis at 0.1 uM incubated for 20 mins measured after compound washout. The conditions noted are these: Stomach, Microsome. In short, it runs like this:
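Gastric microsomes incubated with compound (1% DMSO final) at 37 C for 30 min in 50 mmol/L HEPES-Tris pH 6.5, 5 mmol/L MgCl2, 10 mmol/L KCl. Activity measured on an aliquot and on the remainder after washout (30 kDa ultrafiltration, resuspended compound-free). Reaction started with 2 mmol/L ATP, run at 37 C for 20 min; malachite green phosphate read-out; % of 1% DMSO vehicle, n = 2.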

The nature of assay [4]: Inhibition of H+/K+ATPase in pig gastric microsomes assessed as liberation of inorganic phosphate from ATP hydrolysis after 30 mins. Also on record: species or system Sus scrofa, Stomach, Microsome. In short, it runs like this:
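Porcine gastric mucosal microsomes (Ficoll-interface fraction, stored at -80 C) in 50 mmol/L HEPES-Tris pH 6.5 with 5 mmol/L MgCl2, valinomycin, ±10 mmol/L KCl. Preincubated with compound at 37 C for 30 min, then started by adding 2 mmol/L ATP solution. Stopped with malachite green; Pi read at 620 nm. K+-dependent activity from ± K+ difference; IC50 by sigmoidal dose-response fit.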

The nature of assay [5]: Inhibition of Na+/K+ ATPase in pig cerebral cortex. In kind it is tissue-based, Sus scrofa. The gist of the method:
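Otherwise run as the gastric H+,K+-ATPase assay: compound preincubation at 37 C for 30 min, ATP-started reaction, malachite green phosphate read-out at 620 nm.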

For assay [6], the system named is Rattus norvegicus. Nature of the assay: Inhibition of histamine-induced gastric acid secretion in Jcl:Sprague-Dawley rat at 10 mg/kg, iv administered 3 mins before histamine challenge measured after 3 hrs relative to control. The conditions noted are these: Stomach. In kind it is functional. The gist of the method:
as §1

Assay [7] relates to Canis familiaris. Nature of the assay: Inhibition of histamine-stimulated gastric acid secretion in heidenhain pouch dog at 1 mg/kg, po prestimulated with histamine 1 day before compound treatment and 1, 3, 6 and 24 hrs post compound treatment measured every 30 mins for 3 times. It is filed as functional, organism-based. Also on record: dose 1 mg/kg. The conditions noted are these: Canis lupus familiaris, Stomach. In short, it runs like this:
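Dogs dosed orally in a blinded design (0.2 mL/kg), with vehicle controls. Histamine 2HCl injected sc. Pouch gastric juice collected as three consecutive 30 min periods after each histamine dose. Volume measured, and acid titrated to pH 7.0 with 0.1 mol/L NaOH. Total 90 min acid output at each time expressed as % of pre-dosing value.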

Assay [8] concerns Canis familiaris. Nature of the assay: Inhibition of histamine-stimulated gastric acid secretion in heidenhain pouch dog at 1 mg/kg, po prestimulated with histamine 1 day before compound treatment and 1, 3, 6 and 24 hrs post compound treatment measured after 24 hrs. It is filed as functional, organism-based. Also on record: dose 1 mg/kg. The conditions noted are these: Canis lupus familiaris, Stomach. In short, it runs like this: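 Heidenhain pouch dogs dosed orally (0.2 mL/kg), blinded. Histamine 2HCl given sc 1 day before and at 1, 3, 6 and 24 h post-dose. Pouch juice collected over three consecutive 30 min periods and titrated to pH 7.0 with 0.1 mol/L NaOH. 90 min acid output expressed as % of the pre-dosing value.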

Molecules are shown by their SMILES. Active and inactive are the calls of the source. The calls are words filed in the database; no cut-off is given here.

With `CNCc1cc(-c2ccccc2)n(S(=O)(=O)c2ccc(C)cc2)c1`, the inhibition in vivo (usually the drop in the measured response relative to a control, in per cent) at 1 mg/kg in assay [1] was found to be 66%. Besides, the inhibition entry in assay [2] and in assay [3] was “Active” each time. Also, the values for the IC50 in assay [4] and in assay [5] were 55 nM and greater than 10000 nM, respectively.
Consider `CNCc1cc(-c2ccccc2)n(S(=O)(=O)c2ccccc2)c1Cl`, for which the inhibition in vivo at 1 mg/kg in assay [1] stood at 49%. For the same compound, the IC50 (usually the concentration that gives 50% inhibition) in assay [4] is 40 nM; in assay [5] it was greater than 10000 nM.
Take `CNC(C)c1cc(-c2ccccc2)n(S(=O)(=O)c2ccc(C(F)(F)F)cc2)c1` (stereo unspecified): the inhibition in vivo at 1 mg/kg in assay [1] was -4%. Also, in assay [4], the IC50 came out at 2300 nM.
For `CNCc1cc(-c2ccccc2)n(Cc2ccccc2)c1`, in assay [4], the half-inhibitory concentration (IC50) amounted to 510 nM. In assay [6], the inhibition in vivo at 10 mg/kg is 84%.
As to `Cc1ccc(S(=O)(=O)n2cc(CN)cc2-c2ccccc2)cc1`, the IC50 in assay [4] was 860 nM.
As for `CCCCc1cc(CNC)cn1S(=O)(=O)c1ccccc1`, the inhibition in vivo at 1 mg/kg in assay [1] was -8%. Moreover, in assay [4], the IC50 was 250 nM.
On to `CNCc1cc(-c2ccccc2)n(S(=O)(=O)c2ccccc2)c1C`, for which the inhibition in vivo at 1 mg/kg in assay [1] turned out to be 77%. Moreover, the values for the IC50 in assay [4] and in assay [5] were 25 nM and greater than 10000 nM, respectively.
As for `Cc1c(OCC(F)(F)F)ccnc1C[S+]([O-])c1nc2ccccc2[nH]1` (stereo unspecified), in assay [7], the inhibition result is “Active”.
With `CNCc1cc(-c2ccccc2)n(S(=O)(=O)c2ccc(OC)cc2)c1`, the inhibition in vivo at 1 mg/kg in assay [1] is 95%. Moreover, the IC50 is 30 nM in assay [4] and greater than 10000 nM in assay [5]. Also, the inhibition result in assay [8] and in assay [7] was “Active” throughout.
`CNCc1cc(-c2ccccc2)n(S(=O)(=O)c2ccccc2)c1`: the inhibition in vivo at 1 mg/kg in assay [1] worked out at 96%. The half-maximal inhibitory concentration (IC50) in assay [4] was 9.4 nM; in assay [5], greater than 10000 nM.
As for `CNCc1cc(-c2ccccc2)n(S(C)(=O)=O)c1`, in assay [4], the IC50 is greater than 10000 nM. Also, in assay [6], the inhibition in vivo at 10 mg/kg amounted to 27%.
As to `CCCCS(=O)(=O)n1cc(CNC)cc1-c1ccccc1`, the half-maximal inhibitory concentration (IC50) in assay [4] worked out at 830 nM.
Regarding `CNCc1cc(-c2ccccc2)n(S(=O)(=O)c2ccc(C(F)(F)F)cc2)c1`, in assay [1], the inhibition in vivo at 1 mg/kg worked out at 73%. For the same compound, the IC50 in assay [4] turned out to be 110 nM.
`Cc1ccc(S(=O)(=O)n2cc(C(N)=O)cc2-c2ccccc2)cc1`: the IC50 in assay [4] was greater than 10000 nM.
On the same count and under the same terms, to `CNCc1cc(C2CC2)n(S(=O)(=O)c2ccccc2)c1` belongs 1500 nM.
As for `CN(C)Cc1cc(-c2ccccc2)n(S(=O)(=O)c2ccc(C(F)(F)F)cc2)c1`, the IC50 in assay [4] is 710 nM. In addition, in assay [6], the inhibition in vivo at 10 mg/kg turned out to be 59%.
`CNCc1cc(-c2ccccc2)n(C(=O)c2ccccc2)c1`: the IC50 in assay [4] was greater than 10000 nM.
Regarding `CCNCc1cc(-c2ccc3c(c2)OCO3)n(S(=O)(=O)c2ccc(C)cc2)c1`, the IC50 in assay [4] came to 540 nM. Besides, the inhibition in vivo at 10 mg/kg in assay [6] was 39%.
In the same order, the values of `CCNCc1cc(-c2ccccc2)n(S(=O)(=O)c2ccc(C)cc2)c1` are 650 nM and 53%.
The like results for `COCc1cc(-c2ccccc2)n(S(=O)(=O)c2ccc(C)cc2)c1` were, in that order, greater than 10000 nM and -3%.
For the compound `CNCc1cn(S(=O)(=O)c2ccccc2)c(-c2ccccc2)c1C`, the inhibition in vivo at 1 mg/kg in assay [1] came out at 95%. Also, the IC50 was 29 nM in assay [4] and greater than 10000 nM in assay [5].

(Values after ChEMBL document CHEMBL2034820, “Discovery, synthesis, and biological evaluation of novel pyrrole derivatives as highly selective potassium-competitive acid blockers” (Bioorg Med Chem, 2012).)
